Bioassay records deposited in PubChem by several laboratories.
PABP FP inh: PABP poly(A) RNA binding inhibitors, primary screen, biochemical, fluorescence polarization, uHTS. inhibition, % at 35 µM. 1% of 290,000 active. AID 2014, 2009;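 note: calls also rest on retests at 20 µM and on dose response follow-up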
Target sequence (P11940 whole entry, looked up): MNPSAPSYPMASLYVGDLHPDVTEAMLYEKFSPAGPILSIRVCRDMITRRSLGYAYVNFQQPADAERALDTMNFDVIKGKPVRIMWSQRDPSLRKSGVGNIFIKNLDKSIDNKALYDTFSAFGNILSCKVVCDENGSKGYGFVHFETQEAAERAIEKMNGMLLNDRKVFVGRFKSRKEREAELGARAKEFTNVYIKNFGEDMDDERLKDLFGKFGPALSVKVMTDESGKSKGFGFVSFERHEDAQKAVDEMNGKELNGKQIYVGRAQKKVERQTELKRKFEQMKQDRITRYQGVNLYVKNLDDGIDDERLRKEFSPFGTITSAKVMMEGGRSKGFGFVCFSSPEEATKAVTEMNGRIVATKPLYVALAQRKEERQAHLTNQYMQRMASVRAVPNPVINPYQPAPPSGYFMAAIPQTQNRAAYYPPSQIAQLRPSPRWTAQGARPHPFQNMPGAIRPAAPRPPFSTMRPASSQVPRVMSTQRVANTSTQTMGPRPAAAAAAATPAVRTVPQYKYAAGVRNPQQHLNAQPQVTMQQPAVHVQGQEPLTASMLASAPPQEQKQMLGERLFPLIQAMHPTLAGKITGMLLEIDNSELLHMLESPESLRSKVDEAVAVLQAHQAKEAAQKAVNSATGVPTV
FID counter: compounds displacing fluorescent DNA intercalator, primary screen, artefact control for HCV NS3 helicase inhibitor project, biochemical, FID fluorescence. DNA fluorescent intercalator displacement. inhibition, % at 7.9 µM. 0.17% of 290,000 active; in the data active = inhibition above about 37%;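 note: 0% = vehicle and 100% = reference compound; higher means more ethidium bromide displaced from hairpin DNA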
HCV NS3 hel inh: inhibitors of HCV NS3 helicase, primary screen, biochemical, Cy5 molecular beacon fluorescence; Hepatitis C virus NS3 helicase; NS3 helicase DNA unwinding; inhibition, % at 10.9 µM; 0.56% of 290,000 active; AID 1800, 2009;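 active = inhibition above the mean of all tested compounds plus 3 SD, set per campaign, cut at about 35% in these data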;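 note: 0% = DMSO wells and 100% = thioflavine S control wells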
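System: HCV NS3 helicase fragment; control set: DMSO and thioflavine S; technique: Cy5 fluorescence at 0 and 60 min, beacon hairpin quenching; reagent: beacon DNA duplex substrate plus ATP; replicates: singlicate; schedule: 1 h reaction at 25 °C, ATP-initiated; medium: MOPS buffer pH 6.5 with MgCl2, DTT, Tween20, BSA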
eIF4H FP inh: human eIF4H binding inhibitors, primary screen, translation initiation inhibitor project, biochemical, uHTS, fluorescence polarization | AID 2012, 2009 | inhibition, % at 35 µM | 0.94% of 290,000 active | eIF4H fluorescence polarization binding assay | Eukaryotic translation initiation factor 4H (Homo sapiens), Q15056;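 note: calls also rest on retests at 20 µM and on dose response follow-up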
HCV core dimer: inhibitors of HCV core protein dimerization, primary screen, biochemical, TR-FRET, high-throughput; TR-FRET GST/Flag-core106 dimerization, 1536-well; inhibition, % at 5 µM; 0.33% of 300,000 active;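 active = inhibition above the mean of all tested compounds plus 3 SD, set per screening campaign, cut at about 45% in these data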
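Assay system: Tagged HCV core106 pair (GST and Flag) | Buffer or medium: KF-containing HEPES buffer, pH 7.45, DTT, CHAPS, BSA | Also added: Eu donor and XL665 acceptor anti-tag antibodies | Dosing: One concentration, 5 µM, in 0.5% DMSO | Timing: 4 h at 22.5 °C | Technique: TR-FRET 671 and 617 nm emission | Repeats: Singlicate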
MLLE-PAM2 inh: inhibitors of PABP1 MLLE–PAM2 peptide binding, primary screen, biochemical, fluorescence polarization, FITC-PAM2, GST-MLLE. Polyadenylate-binding protein 1 (Homo sapiens), P11940. inhibition, % at 20 µM. 0.36% of 360,000 active; in the data active = inhibition above about 35%, passing the limit was not always enough;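 note: plate controls were DMSO wells with GST-MLLE for no effect and wells lacking GST-MLLE protein for full effect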
The depositor's hits bear a star; u = inconclusive; x = no result shown; + = active, no number. Hits are enriched below; roughly 2% of the tested compounds scored in any of these assays. Unless noted, the rule behind the calls is not given here.

SMILES | PABP FP inh | FID counter | HCV NS3 hel inh | eIF4H FP inh | HCV core dimer | MLLE-PAM2 inh
N#CCCn1cc(/C=N/O)c(-c2ccccc2)n1 | 8 | 0 | -3 | 1 | 1 | 2
O=C1CCCC2=C1C(c1ccco1)Nc1ccc(C(=O)c3ccccc3)cc1N2 (centres undefined) | 53* | -15 | 19 | 82* | 21 | -2
CC1CCCC2(C1)NC(=S)N(c1ccccc1)N2 (centres undefined) | 0 | 4 | 6 | 1 | -3 | -42
O=C(O)CSc1cc(NS(=O)(=O)c2cccc([N+](=O)[O-])c2)c2ccccc2c1O | 16 | 9 | 19 | -6 | x | 43*
Cc1ccc(NC(=O)c2c3c(nc4ccccc24)CCC3)cc1S(=O)(=O)N(C)C | 28 | -14 | 16 | 72* | 66* | -19
Cc1ccccc1NC(=O)CSc1ccc(-c2ccco2)nn1 | 0.3* | -16 | 11 | u | -3 | 16
CC(C)Cc1nnc(NC(=O)C2CCCN(C(=O)c3ccc(Cl)cc3)C2)s1 (centres undefined) | x | x | x | x | x | -3
CCC(C)Sc1ccc([C@H]2N[C@@](Cc3ccccc3)(C(=O)OC)[C@H]3C(=O)N(CC)C(=O)[C@@H]23)cc1OC (some centres undefined) | x | x | x | x | 11 | -10
Cc1ccc(S(=O)(=O)N(C)c2ccc(C(=O)NC3CCCCC3)cc2)cc1 | x | x | x | x | x | 0
CCc1sc(C(=O)Nc2ccc(N3CCOCC3)cc2)cc1C | x | x | x | x | x | 7
CCN(CC(=O)Nc1ccc(NC(C)=O)cc1)C(=O)c1ccc(N(C)S(=O)(=O)c2ccc(C)cc2)cc1 | x | x | x | x | x | 8
Cc1ccc(S(=O)(=O)/C(C#N)=C/c2c(N3CC(C)OC(C)C3)nc3c(C)cccn3c2=O)cc1 (centres undefined) | 52* | -20 | -4 | 46* | 13 | 1
Cc1ccc(-c2nc(SCC(=O)N(C)c3c(N)n(Cc4ccccc4)c(=O)[nH]c3=O)n[nH]2)cc1 | 52* | -37 | 5 | 106* | -2 | -10
Cc1cccc(N2CCN(C(=O)Cc3cn(C)c4ccccc34)CC2)c1C | 84* | -30 | 1 | 112* | 21 | 19
COc1ccc(NC(=O)c2cc(-c3cc(OC)c(OC)c(OC)c3)nc3ccccc23)cc1OC | 6 | -37 | -26 | -2 | 2 | -1
O=C(O)Cc1c[nH]c2cccc(O)c12 | 94* | -5 | 32 | 88* | -36 | -6
CC(=O)c1ccc2c(c1)C1C=CCC1C(c1ccc(S(=O)(=O)N3CCOCC3)cc1)N2 (centres undefined) | 2 | -11 | 10 | 18 | 79* | 24
O=c1cc(-c2ccccc2)oc2cc(O)c(O)c(O)c12 | x | x | x | x | x | -2
O=C(O)c1ccc(Nc2nc(-c3cc4ccccc4oc3=O)cs2)cc1O | 19 | -6 | -2 | 51* | x | -51
C#CCOCCOCCOCCNc1nc(N2CCN(C(=O)[C@H](CCC(=O)O)n3cc([C@@H](N)[C@H](C)CC)nn3)CC2)nc(N2CCN(C(=O)[C@H](CCCCN)n3cc([C@@H](N)CC(N)=O)nn3)CC2)n1 | x | x | x | x | x | -6
C=C(C)C(=O)Nc1cccc(C2=NOC3(C2)C[C@H](C(N)=O)N(C(=O)c2ccccc2)C3)c1 (some centres undefined) | 62* | x | x | 91* | -38 | -4
COc1ccc(OC)c(NC(=O)COC(=O)c2cc3c(s2)CCC3)c1 | u | -12 | 21 | u | 77* | -5
COc1cccc(/C=C/C(=O)OCC(=O)c2ccc(Br)cc2)c1 | x | x | x | x | x | 7
CN(C)/C=C1/C(=O)N(c2ccc([N+](=O)[O-])cc2)N=C1c1ccccc1 | -2 | -12 | 19 | -3 | 2 | x
O=C1C=CC(=O)N1c1ccc(Nc2ccccc2)cc1 | x | x | x | x | x | 41*
SMILES | PABP FP inh | FID counter | HCV NS3 hel inh | eIF4H FP inh | HCV core dimer | MLLE-PAM2 inh
O=C1NC(=Nc2ccc(O)cc2)S/C1=C\C=C\c1ccco1 | 94* | -11 | 17 | 83* | 18 | -40
CCOc1ccccc1C(=O)N1CCN=C1SCc1cccnc1 | -6 | -4 | -4 | -5 | -2 | 40*
CC(C)C(=O)N1CCCC1(C)C(=O)N(C)Cc1cccc2ccccc12 (centres undefined) | x | x | x | x | x | -3
O=C(CN1CCCCCC1)Nc1ccccc1C(=O)Nc1ccccc1 | x | x | x | x | 0 | 7
O=C1NN(CCO)C(=S)Nc2ccccc21 | x | x | x | x | x | 36*
COc1ccc2oc(C(=O)Nc3nc(-c4ccccn4)cs3)c(C)c2c1 | x | x | x | x | 56* | -29
COc1cc(C(=O)Nc2cc(S(C)(=O)=O)ccc2Cl)ccc1OCC(=O)N1CCOCC1 | x | x | x | x | x | 8
O=C(NCCO)c1cccc(-c2cnc3cccnn23)c1 | x | x | x | x | x | 1
O=C(CSc1ccc2c(c1)OCCO2)NCCc1ccc(Cl)cc1Cl | 5 | -18 | -10 | -12 | 8 | 40*
COc1ccc(CNc2nc(S(=O)(=O)c3ccccc3)c(Cl)s2)cc1OC | 24* | -21 | -27 | 54* | -3 | -15
CN(C(=O)COC(=O)CSc1ccc([N+](=O)[O-])cc1)c1ccccc1 | x | x | x | x | x | 23
Cc1ccc(-c2nc3ncccn3c2NC2CCCCC2)o1 | 51* | -8 | -3 | 54* | -11 | -27
Cc1cc[n+](-c2nc3ccccc3nc2C(=C=[N-])C#N)cc1 | 57* | 2 | 5 | 70* | 18 | -13
CC(C)CC(NC(=O)C(COCc1ccccc1)NC(=O)OC(C)(C)C)C(=O)NN (centres undefined) | 68 | -31 | 3 | + | 9 | 11
COc1ccccc1NS(=O)(=O)c1cc([N+](=O)[O-])ccc1N/N=C/c1sc(N2CCOCC2)nc1-c1ccccc1 | + | 0 | -1 | 71* | 20 | -157
CCCSCC(=O)Nc1ncc2c(n1)-c1ccccc1CC2 | active | -8 | -2 | 58* | 4 | 7
CCOC(=O)C1=C(c2ccccc2)N=c2s/c(=C\c3cc(OC)c(OC)c(OC)c3)c(=O)n2C1c1cccs1 (centres undefined) | 80* | -5 | 15 | u | 17 | -7
O=c1[nH]c(CS(=O)(=O)c2ccccc2)nc2ccccc12 | -7 | 4 | 4 | 10 | 1 | 13
CCC1(C2=CCCCC2)C(=O)NC(=S)N=C1N (centres undefined) | x | x | x | x | x | 15
CCCCN(CC)CCCNC(=S)Nc1ccc2nc(N3CCN(CC)CC3)cc(C)c2c1 | -10 | 52* | 11 | 5 | 2 | -11
Cc1cc(=O)oc2cc(OCC(=O)c3ccc4c(c3)NC(=O)CO4)ccc12 | -5 | 7 | 2 | 26 | 63* | -32
Cc1ccc(NC(=O)CN2C(=O)N/C(=C/c3cc(C)n(-c4cccc(C(=O)O)c4)c3C)C2=O)cc1 | 26* | -17 | 25 | 86* | x | 18
Cc1cc2nccc(-c3ccc(OCCCF)cc3)n2n1 | -4 | -20 | -5 | -7 | 2 | 2
